Results on 36 sequences are retold here after the array DNA melting data of Ke et al. (doi:10.1101/2024.01.08.574731).

A short description of series [1]: folding enthalpy; higher = less favourable; fluorescence melt of hairpins on a sequencing array, two-state fit. The conditions noted are these: sodium 0.088 M. Summed up: (§1)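 Folding enthalpy and melting temperature were estimated with bootstrapped two-state fits and combined across four replicates by inverse-variance weighting, with fitted temperatures raised by 9.35 °C to match UV melts. The data were Cy3 fluorescence of library hairpins, with annealed Cy3 and quencher oligos, on a sequenced MiSeq flow cell in 50 mM Na-HEPES pH 8.0, 25 mM NaCl, imaged in 2.5 °C steps up to 60 °C and normalised to pre-quench Cy3 and control constructs.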

Series [2] can be described thus: melting temperature; fluorescence melt of hairpins on a sequencing array, two-state fit, raised by 9.35 °C to match UV melts. The conditions noted are these: sodium 0.088 M. Summed up: as §1

For GGTACCGAAAGGTGAACC ((((((....)))..))), in series [1], the folding enthalpy is -64.9 kJ/mol. In addition, in series [2], the Tm came to 37.1 °C.

GGTACCGCGAAAGCGACC (((..(((....)))))): in series [1], the folding enthalpy is -42.5 kJ/mol. Moreover, the Tm in series [2] worked out at 28.1 °C.

Take GGTACCGGAAACGGTATC (.(((((....))))).): the folding enthalpy in series [1] was -99.8 kJ/mol. In series [2], the Tm amounted to 51.6 °C.

For the sequence GGTACGAAAGTACC (((((....))))), the folding enthalpy in series [1] was -127 kJ/mol. In addition, in series [2], the Tm came to 65.8 °C.

GGTACGACGAAAGTCACC (((..(((....)))))): the folding enthalpy in series [1] is -56.1 kJ/mol. Besides, the Tm in series [2] came to 32.9 °C.

Consider GGTACGCGAAAGCGAACC (((.(((....))).))), for which, in series [1], the folding enthalpy is -104 kJ/mol. In addition, in series [2], the Tm was determined as 58 °C.

For the sequence GGTACGGGAAACCGTACC (((((((....))))))), in series [1], the folding enthalpy was -140 kJ/mol. Moreover, the Tm in series [2] stood at 67.8 °C.

In the case of GGTACGGGAAACCGTATC (.(((((....))))).), the folding enthalpy in series [1] is -108 kJ/mol. In addition, the Tm in series [2] came to 49.7 °C.

As to GGTACGGGAAACTGTACC (((((.(....).))))), the folding enthalpy in series [1] was -144 kJ/mol. The Tm in series [2] turned out to be 50.9 °C.

On to GGTACTCGAAAGAGAACC (((.(((....))).))), for which, in series [1], the folding enthalpy is -125 kJ/mol. Also, in series [2], the Tm was determined as 49.8 °C.

On to GGTACTGGAAACAGTATC (.(((((....))))).), for which the folding enthalpy in series [1] is -89 kJ/mol. Moreover, the Tm in series [2] turned out to be 44.4 °C.

Turning to GGTACTGGAAACGGTATC (.(((.(....).))).), the folding enthalpy in series [1] is -54.5 kJ/mol. Moreover, the Tm in series [2] was 27.7 °C.

For the sequence GGTAGAGGAAACTCCACC (((.(((....))).))), the folding enthalpy in series [1] was -118 kJ/mol. In series [2], the Tm came out at 31.6 °C.

Take GGTAGCGAAAGCTAAACC ((((((....)))..))): in series [1], the folding enthalpy is -62.6 kJ/mol. The Tm in series [2] is 42.8 °C.

For the sequence GGTAGCGAAAGCTACACC ((((((....)))..))), the folding enthalpy in series [1] was -39 kJ/mol. For the same sequence, in series [2], the Tm was determined as 50.5 °C.

Consider GGTAGCGAAAGCTCAACC ((((((....)))..))), for which, in series [1], the folding enthalpy is -57.4 kJ/mol. In series [2], the Tm came out at 34.9 °C.

As for GGTAGCGAAAGCTCTACC ((((((....)))..))), in series [1], the folding enthalpy was -68.7 kJ/mol. Besides, the Tm in series [2] is 38.1 °C.

With GGTAGCGAAAGCTGACC ((((((....))).))), the folding enthalpy in series [1] was -72 kJ/mol. Besides, in series [2], the Tm worked out at 49.7 °C.

For GGTAGCGGAAACGTTGCC ((.(.((....)).).)), the folding enthalpy in series [1] was -106 kJ/mol. Also, the Tm in series [2] was 39.3 °C.

For GGTAGGCGAAAGCCAACC (((.(((....))).))), the folding enthalpy in series [1] is -117 kJ/mol. For the same sequence, in series [2], the Tm was 57.6 °C.

Consider GGTAGGCGAAAGCCACC (((.(((....)))))), for which the folding enthalpy in series [1] was -67 kJ/mol. In series [2], the Tm amounted to 58.2 °C.

On to GGTAGGGGAAACCCTACC (((((((....))))))), for which the folding enthalpy in series [1] is -184 kJ/mol. Further, the Tm in series [2] came out at 64.6 °C.

Take GGTAGTCCGAAAGGAACC (((..(((....)))))): in series [1], the folding enthalpy is -52.1 kJ/mol. Besides, in series [2], the Tm was determined as 27.1 °C.

Consider GGTAGTGGAAACACTGCC ((.((((....)))).)), for which, in series [1], the folding enthalpy is -163 kJ/mol. In addition, the Tm in series [2] worked out at 53 °C.

On to GGTATAACGAAAGTTACC (((..(((....)))))), for which the folding enthalpy in series [1] was -57.4 kJ/mol. For the same sequence, in series [2], the Tm is 37.8 °C.

Take GGTATACGAAAGTAGACC (((.(((....))).))): the folding enthalpy in series [1] is -213 kJ/mol. Also, the Tm in series [2] came to 52.1 °C.

With GGTATAGGAAACCATACC (((((.(....).))))), the folding enthalpy in series [1] was -96.6 kJ/mol. Moreover, in series [2], the Tm is 36.7 °C.

For the sequence GGTATCGAAAGATAACC ((((((....))).))), the folding enthalpy in series [1] was -90 kJ/mol. In addition, the Tm in series [2] was 40.8 °C.

With GGTATCGAAAGATACACC ((((((....)))..))), the folding enthalpy in series [1] was -49.4 kJ/mol. For the same sequence, in series [2], the Tm came to 42.9 °C.

GGTATCGAAAGATACC ((((((....)))))): in series [1], the folding enthalpy was -181 kJ/mol. In series [2], the Tm stood at 62.1 °C.

In the case of GGTATCGGAAACGATACC (((((((....))))))), in series [1], the folding enthalpy is -204 kJ/mol. Also, the Tm in series [2] came to 64 °C.

GGTATCGGAAACGATGCC ((.((((....)))).)): the folding enthalpy in series [1] was -159 kJ/mol. In series [2], the Tm was 54.6 °C.

As for GGTATCGGAAACGGTACC ((((.((....)).)))), the folding enthalpy in series [1] was -170 kJ/mol. For the same sequence, the Tm in series [2] is 51.6 °C.

For GGTATGACGAAAGTCACC (((..(((....)))))), in series [1], the folding enthalpy was -49.2 kJ/mol. The Tm in series [2] worked out at 33.6 °C.

As for GGTATGCCGAAAGGCACC (((..(((....)))))), the folding enthalpy in series [1] was -38.5 kJ/mol. For the same sequence, the Tm in series [2] was determined as 34.1 °C.

For the sequence GGTATGCGAAAGCACACC (((.(((....))).))), the folding enthalpy in series [1] is -116 kJ/mol. The Tm in series [2] was 49.7 °C.
